According to PMC8513424 (Laryngoscope Investigative Otolaryngology, 2021):
Where two headings read alike, the source gives them in different places.

Assays:
[1] = test system: NF2‐associated or sporadic VS or meningiomas; test: Pilot 1 tumor volumetric measurement by MRI; assay type: in vivo, human
[2] = test system: hearing of patients with NF2; test: Pilot 1 audiograms; assay type: in vivo, human
[3] = Pilot 2 intra‐tumoral AR‐42 concentration by LC‐MS/MS; assay type: in vivo, human
Procedure, shortened: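 The oral test compound was given at 40 mg three times weekly for 3 weeks before resection. Each VS was divided into peripheral capsule and center, and samples were frozen quickly. Drug was measured by LC-MS/MS against a standard curve of known concentrations, as the mean of three runs. Tumor:plasma ratio = capsule or center concentration ÷ pre-anesthesia plasma concentration.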

[4] = test system: p‐AKT, p‐S6 and p‐ERK in VS and meningioma; test: Pilot 2 fluorescent Western blotting of resected tumors; assay type: in vivo, human
Procedure, shortened: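 Patients took 40 mg of the test compound orally three times weekly for 3 weeks before resection. VS were split into peripheral capsule and center. Tumor lysates were run on fluorescent Western blots for p-AKT, total AKT, p-S6, total S6, p-ERK and total ERK. Phospho/total ratios were expressed as percent of an untreated banked VS or meningioma set as 100%.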

[5] = Stability in whole blood kept on ice; assay type: in vitro ADME
[6] = test system: AKT phosphorylation in primary human VS cells; test: AKT phosphorylation in primary VS cells; assay type: cell-based; conditions: Figure S2
human VS cells = conditions: cited from earlier work
primary meningioma cells = conditions: read-out: IC50, primary meningioma cells; cited from earlier work
[7] = test system: NF2‐deficient benign meningioma Ben‐Men‐1 cells; conditions: cited from earlier work
VS and meningioma cells = conditions: cited from earlier work
schwannoma xenografts = conditions: cited from earlier work
Ben‐Men‐1 xenograft = conditions: cited from earlier work
[8] = day one, cited from earlier work
[9] = Patient 1.1, 837 days on AR‐42, Left parieto‐occipital Meningioma
[10] = Patient 1.1, 837 days on AR‐42, Right neck Schwannoma
[11] = Patient 1.1, Left parieto‐occipital Meningioma
[12] = Patient 1.1, Right IAC Schwannoma
[13] = Patient 1.1, Right neck Schwannoma
[14] = Patient 1.2, 84 days on AR‐42, Right intradural C1 Meningioma
[15] = Patient 1.2, Left trigeminal Schwannoma
[16] = Patient 1.2, Right intradural C1 Meningioma
[17] = Patient 1.4, 275 days on AR‐42, Left IAC Schwannoma
[18] = Patient 1.4, 275 days on AR‐42, Left posterior fossa Meningioma
[19] = Patient 1.4, Left IAC Schwannoma
[20] = Patient 1.4, Left posterior fossa Meningioma
[21] = Patient 1.4, Let foramen magnum Meningioma
[22] = Patient 1.4, Right IAC Schwannoma
[23] = Patient 1.4, Right anterior falx Meningioma
[24] = Patient 1.5, 134 days on AR‐42, Right petroclinoid Meningioma
[25] = Patient 1.5, Right petroclinoid Meningioma
[26] = Patient 1.6, 58 days on AR‐42, Right IAC Schwannoma
[27] = Patient 1.6, Left IAC Schwannoma
[28] = Patient 1.6, Right IAC Schwannoma
[29] = Patient 1.7, Left IAC Schwannoma
[30] = Patient 1.7, Left prepontine cistern Meningioma
[31] = post‐treatment vs on AR‐42, of 11
[32] = pre‐treatment to on‐treatment, of 15
[33] = Patient # 2.7 (meningioma), 40 mg

## CC(C)[C@H](C(=O)Nc1ccc(C(=O)NO)cc1)c1ccccc1 [AR‐42]
[1]; 11 evaluable lesions
  Median on‐treatment estimated annual growth rate: 22%
  Median post‐treatment estimated annual growth rate: 10%
[1]; [9]
  % Volume growth on Rx: 54%
  On Rx response: PD (progressive disease (>20% increase in volume))
[1]; Patient 1.1, 837 days on AR‐42, Right IAC Schwannoma
  % Volume growth on Rx: −2%
[1]; [10]
  % Volume growth on Rx: 52%
  On Rx response: PD (progressive disease (>20% increase in volume))
[1]; [11]
  Change in GR Pre to On Rx (%): −128%
  Change in GR Pre to post Rx: −26%
  Est. annual growth rate On Rx (%): 23%
  Est. annual growth rate Post Rx: 125%
[1]; [12]
  Change in GR Pre to On Rx (%): −61%
  Change in GR Pre to post Rx: −10%
  Est. annual growth rate On Rx (%): −1%
  Est. annual growth rate Post Rx: 50%
[1]; [13]
  Change in GR Pre to On Rx (%): −69%
  Change in GR Pre to post Rx: −79%
  Est. annual growth rate On Rx (%): 22%
  Est. annual growth rate Post Rx: 12%
[1]; Patient 1.2, 84 days on AR‐42, Left trigeminal Schwannoma
  % Volume growth on Rx: −9%
[1]; [14]
  % Volume growth on Rx: 26%
  On Rx response: PD (progressive disease (>20% increase in volume))
[1]; [15]
  Change in GR Pre to On Rx (%): −54%
  Change in GR Pre to post Rx: −11%
  Est. annual growth rate On Rx (%): −46%
  Est. annual growth rate Post Rx: −3%
[1]; [16]
  Change in GR Pre to On Rx (%): 122%
  Change in GR Pre to post Rx: −6%
  Est. annual growth rate On Rx (%): 138%
  Est. annual growth rate Post Rx: 10%
[1]; [17]
  % Volume growth on Rx: 60%
  On Rx response: PD (progressive disease (>20% increase in volume))
[1]; [18]
  % Volume growth on Rx: −24%
  On Rx response: PR (partial response (>20% decrease in volume))
[1]; Patient 1.4, 275 days on AR‐42, Let foramen magnum Meningioma
  % Volume growth on Rx: −19%
[1]; Patient 1.4, 275 days on AR‐42, Right IAC Schwannoma
  % Volume growth on Rx: 9%
[1]; Patient 1.4, 275 days on AR‐42, Right anterior falx Meningioma
  % Volume growth on Rx: 0%
[1]; [19]
  Change in GR Pre to On Rx (%): −10%
  Change in GR Pre to post Rx: 20%
  Est. annual growth rate On Rx (%): 92%
  Est. annual growth rate Post Rx: 122%
[1]; [20]
  Change in GR Pre to On Rx (%): −170%
  Change in GR Pre to post Rx: −125%
  Est. annual growth rate On Rx (%): −37%
  Est. annual growth rate Post Rx: 8%
[1]; [21]
  Change in GR Pre to On Rx (%): −158%
  Change in GR Pre to post Rx: −138%
  Est. annual growth rate On Rx (%): −30%
  Est. annual growth rate Post Rx: −10%
[1]; [22]
  Change in GR Pre to On Rx (%): −133%
  Est. annual growth rate On Rx (%): 18%
[1]; [23]
  Change in GR Pre to On Rx (%): 0%
  Change in GR Pre to post Rx: 0%
  Est. annual growth rate On Rx (%): 0%
  Est. annual growth rate Post Rx: 0%
[1]; [24]
  % Volume growth on Rx: 104%
  On Rx response: PD (progressive disease (>20% increase in volume))
[1]; [25]
  Change in GR Pre to On Rx (%): 41%
  Change in GR Pre to post Rx: −232%
  Est. annual growth rate On Rx (%): 241%
  Est. annual growth rate Post Rx: −32%
[1]; Patient 1.6, 58 days on AR‐42, Left IAC Schwannoma
  % Volume growth on Rx: 15%
[1]; [26]
  % Volume growth on Rx: 40%
  On Rx response: PD (progressive disease (>20% increase in volume))
[1]; [27]
  Change in GR Pre to On Rx (%): 64%
  Change in GR Pre to post Rx: 32%
  Est. annual growth rate On Rx (%): 93%
  Est. annual growth rate Post Rx: 61%
[1]; [28]
  Change in GR Pre to On Rx (%): 187%
  Est. annual growth rate On Rx (%): 245%
[1]; Patient 1.7, 10 days on AR‐42, Left IAC Schwannoma
  % Volume growth on Rx: 4%
[1]; Patient 1.7, 10 days on AR‐42, Left prepontine cistern Meningioma
  % Volume growth on Rx: −9%
[1]; [29]
  Change in GR Pre to On Rx (%): 13%
  Est. annual growth rate On Rx (%): 50%
[1]; [30]
  Change in GR Pre to On Rx (%): −120%
  Est. annual growth rate On Rx (%): −113%
[1]; estimated percent annual growth rates
  Share of tumors with stable growth: 20%
[1]; of 7 meningiomas
  Meningiomas progressed on AR‐42: three
  Meningiomas stable or regressed on AR‐42: Four
[1]; of 8 VS
  VS progressed on AR‐42: three
  VS stable on AR‐42: Five
[1]; of 15 evaluable tumors
  Tumors with stable disease on AR‐42: eight
[1]; of 15 tumors
  Share of tumors with partial response: 7%
[1]; on AR‐42
  Decrease in volume of the tumor with partial response: 24%
[1]; posterior fossa meningioma of Patient 1.4
  Duration of partial response: 3 years
[1]; [31]
  Tumors that rebounded in growth rate (increased more than 20%) after termination: 4
  Tumors with growth rate decreased after termination: 3
  Tumors with growth rate not changed after termination: 4
[1]; [32]
  Tumors with increased growth rates (>20% increase): four
  Tumors with reduced growth rates (>20% decrease in growth rate): eight
  Tumors with stable growth rates (± <20% change): three
[1]; pre‐treatment to on‐treatment, P = 0.259
  Median reduction in annual growth rate: −54%
[2]; Patient 1.6, from 17 db at initiation
  Pure tone average (PTA) after treatment: 55 db
[2]; patients 1.1, 1.4 and 1.7
  Measurable hearing in the contralateral ear on AR‐42: remained stable
[3]; 40 mg
  Concentration in meningioma capsule: 5300 nM
  Concentration in meningioma tumor center: 1800 nM
  Concentrations of AR‐42 in VS: 230 to 620 nM
[3]; Patient # 2.1 (VS), 40 mg
  Concentration in tumors, Capsule: 624.2 nM
  Concentration in tumors, Center: 577.0 nM
[3]; Patient # 2.2 (VS), 40 mg
  Concentration in tumors, Capsule: 429.4 nM
  Concentration in tumors, Center: 586.6 nM
[3]; Patient # 2.4 (VS), 40 mg
  Concentration in tumors, Capsule: 230.6 nM
  Concentration in tumors, Center: 289.0 nM
[3]; Patient # 2.6 (VS), 40 mg
  Concentration in tumors, Capsule: 16.2 nM
  Concentration in tumors, Center: 7.1 nM
[3]; [33]
  Concentration in tumors, Capsule: 5296.6 nM
  Concentration in tumors, Center: 1766.2 nM
[3]; WHO grade I meningioma
  Meningioma (subject 2.7) AR‐42 level higher than the VS: 10 fold
[3]; all tumors, Pilot 2, 40 mg
  AR‐42 concentrations in tumors compared with plasma: higher
[4]; Patient 2.7, vs untreated meningioma
  p‐S6 in meningioma: reduction in p‐S6
[4]; Patient 2.7, vs untreated meningioma tumors
  p‐AKT in meningioma: not reduced
[4]; vs untreated VS, 40 mg
  Levels of p‐ERKs and p‐S6 in AR‐42‐treated VS: substantially reduced in three of four
  p‐AKT levels in AR‐42‐treated VS tumors: decreased p‐AKT levels in three of four
[5]
  Time stable in blood kept on ice: more than 4 hours
[6]
  AKT phosphorylation in primary human VS cells: reduced AKT phosphorylation
Human VS cells; read-out: IC50, growth inhibition of human VS cells
  IC50: 0.5 µM
Human VS cells; read-out: IC50 for schwannomas, previous in vitro studies
  IC50: ~0.5 µM
Primary meningioma cells
  IC50: 1.5 µM
[7]; read-out: IC50, Ben‐Men‐1 cells
  IC50: 1 µM
[7]; read-out: IC50 for meningiomas, previous in vitro studies
  IC50: ~1 µM
VS and meningioma cells
  Apoptosis: triggered apoptosis
  Cell cycle effect: induced cell‐cycle arrest at G2/M
  p‐AKT levels: decreased p‐AKT levels
Schwannoma xenografts
  AKT activation in schwannoma xenografts: decreased AKT activation
  Apoptosis in schwannoma xenografts: induced apoptosis
  Growth of schwannoma xenografts: inhibited the growth of schwannoma xenografts
Ben‐Men‐1 xenograft
  Meningioma tumor volumes: markedly diminished meningioma tumor volumes
Ben‐Men‐1 xenograft; followed 6 months post‐treatment
  Tumor return after treatment: tumors did not return
[8]; 60 mg dose
  Mean maximal plasma concentration: 1.48 (±0.38) μM
[8]; Patient 1.7, 80 mg dose
  Maximum plasma concentration: 3.25 µM
